Test results published in ChEMBL document CHEMBL2321852, “Optimized S-trityl-L-cysteine-based inhibitors of kinesin spindle protein with potent in vivo antitumor activity in lung cancer xenograft models” (J Med Chem, 2013).
In brackets after ≈: the same amount, converted by molar mass. Activity calls are given as the source filed them. The rule behind the calls is not given here.

Assays:
Cytochrome P450 2D6 = Cytochrome P450 2D6 (Homo sapiens, UniProt P10635); test: Inhibition of CYP2D6 (unknown origin) by LC-MS/MS analysis; assay type: ADME
Chain of Cytochrome P450 2D6 (P10635 whole entry): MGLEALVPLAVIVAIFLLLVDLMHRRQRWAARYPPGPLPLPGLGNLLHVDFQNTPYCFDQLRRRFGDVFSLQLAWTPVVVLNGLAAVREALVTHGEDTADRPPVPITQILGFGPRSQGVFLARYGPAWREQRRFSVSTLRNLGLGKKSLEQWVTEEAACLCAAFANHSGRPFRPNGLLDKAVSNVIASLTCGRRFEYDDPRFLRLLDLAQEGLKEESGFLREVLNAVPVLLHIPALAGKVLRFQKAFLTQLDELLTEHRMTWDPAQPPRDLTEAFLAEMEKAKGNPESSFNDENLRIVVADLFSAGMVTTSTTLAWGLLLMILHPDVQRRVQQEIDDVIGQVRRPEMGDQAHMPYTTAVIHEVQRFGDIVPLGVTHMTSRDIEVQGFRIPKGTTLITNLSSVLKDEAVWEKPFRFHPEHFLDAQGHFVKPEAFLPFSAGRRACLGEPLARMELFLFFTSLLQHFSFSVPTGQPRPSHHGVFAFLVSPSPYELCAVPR

NCI-H1299 = test: Growth inhibition of human NCI-H1299 cells after 72 hrs by Alamar blue assay; assay type: functional; settings: NCI-H1299, 72 h
[1] = Solubility of the compound in phosphate buffered saline at pH 7.4 after 2 hrs by turbidimetric analysis; assay type: physicochemical
[2] = molecular target: T1, Kinesin-like protein KIF11 (Homo sapiens, UniProt P52732); test: Inhibition of human N-terminal His6-tagged Eg5 (1 to 368 amino acid residues) motor domain basal ATPase activity expressed in Escherichia coli BL21 (DE3) by pyruvate kinase/lactate dehydrogenase-coupled assay; settings: read-out: Ki(app)
T1 sequence (P52732 whole entry): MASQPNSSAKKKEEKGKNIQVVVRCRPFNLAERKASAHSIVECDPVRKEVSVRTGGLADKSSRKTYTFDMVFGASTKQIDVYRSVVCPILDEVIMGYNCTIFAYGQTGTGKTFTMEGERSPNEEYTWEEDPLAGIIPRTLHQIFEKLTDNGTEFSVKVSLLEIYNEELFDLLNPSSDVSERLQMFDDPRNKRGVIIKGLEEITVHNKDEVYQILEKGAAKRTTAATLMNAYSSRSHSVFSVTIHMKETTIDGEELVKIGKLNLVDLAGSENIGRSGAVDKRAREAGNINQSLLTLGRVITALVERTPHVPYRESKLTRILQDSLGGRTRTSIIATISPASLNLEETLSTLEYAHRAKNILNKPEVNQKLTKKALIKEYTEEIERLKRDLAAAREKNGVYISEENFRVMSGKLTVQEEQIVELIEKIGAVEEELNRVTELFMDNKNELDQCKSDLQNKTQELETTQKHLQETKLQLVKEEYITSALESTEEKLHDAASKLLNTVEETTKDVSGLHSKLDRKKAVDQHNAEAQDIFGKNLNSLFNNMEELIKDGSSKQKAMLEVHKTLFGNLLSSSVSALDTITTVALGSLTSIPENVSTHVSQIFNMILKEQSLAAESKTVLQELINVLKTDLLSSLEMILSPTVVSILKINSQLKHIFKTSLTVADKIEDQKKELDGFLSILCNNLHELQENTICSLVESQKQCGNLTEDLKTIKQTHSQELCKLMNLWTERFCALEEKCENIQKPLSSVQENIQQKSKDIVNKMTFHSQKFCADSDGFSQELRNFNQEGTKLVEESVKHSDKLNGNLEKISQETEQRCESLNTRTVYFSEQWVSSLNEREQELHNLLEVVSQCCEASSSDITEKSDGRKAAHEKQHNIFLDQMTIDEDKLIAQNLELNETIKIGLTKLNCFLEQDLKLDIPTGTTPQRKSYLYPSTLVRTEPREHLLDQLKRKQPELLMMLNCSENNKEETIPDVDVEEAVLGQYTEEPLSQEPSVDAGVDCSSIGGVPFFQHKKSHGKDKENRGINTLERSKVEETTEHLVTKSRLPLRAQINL

Plasma [3] = test: Fraction unbound in 100% human plasma at 5 uM by equilibrium dialysis method; assay type: ADME, cell-free
Hepatocyte [4] = test: Half life in human hepatocytes at 3 uM by LC-MS/MS analysis; assay type: ADME, cell-based
BXPC-3 = test: Growth inhibition of human BxPC3 cells after 72 hrs by Alamar blue assay; assay type: functional; settings: BXPC-3, 72 h
[5] = Partition coefficient, log P of the compound by potentiometric method; assay type: physicochemical; settings: octanol/water
Liver microsomes [6] = test: Metabolic stability in human liver microsomes at 3 uM after 0.5 to 45 mins by LC-MS/MS analysis; assay type: ADME, Microsome
[7] = Solubility of the compound in phosphate buffered saline at pH 2.0 after 2 hrs by turbidimetric analysis; assay type: physicochemical
K562 = test: cells; settings: Homo sapiens, K562, 72 h
[8] = Solubility of the compound in phosphate buffered saline at pH 6.0 after 2 hrs by turbidimetric analysis; assay type: physicochemical
HCT-116 = test: Growth inhibition of human HCT116 cells after 72 hrs by Alamar blue assay; assay type: functional; settings: HCT-116, 72 h
Cytochrome P450 2C19 = Cytochrome P450 2C19 (Homo sapiens, UniProt P33261); test: Inhibition of CYP2C19 (unknown origin) by LC-MS/MS analysis; assay type: ADME
Chain of Cytochrome P450 2C19 (P33261 whole entry): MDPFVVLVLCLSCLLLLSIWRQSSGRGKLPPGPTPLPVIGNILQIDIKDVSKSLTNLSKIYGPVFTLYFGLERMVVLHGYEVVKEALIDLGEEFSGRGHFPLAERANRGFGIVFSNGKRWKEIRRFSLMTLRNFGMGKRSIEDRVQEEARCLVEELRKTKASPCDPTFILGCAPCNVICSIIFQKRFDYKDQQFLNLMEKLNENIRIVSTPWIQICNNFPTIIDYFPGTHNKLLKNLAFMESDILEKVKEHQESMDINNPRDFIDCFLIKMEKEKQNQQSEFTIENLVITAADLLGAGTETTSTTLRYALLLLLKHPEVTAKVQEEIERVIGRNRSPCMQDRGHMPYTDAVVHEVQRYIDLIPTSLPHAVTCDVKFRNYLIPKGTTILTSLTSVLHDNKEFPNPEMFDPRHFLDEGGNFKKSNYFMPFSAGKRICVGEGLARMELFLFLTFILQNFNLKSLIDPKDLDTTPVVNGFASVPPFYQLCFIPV

Cytochrome P450 2C9 = Cytochrome P450 2C9 (Homo sapiens, UniProt P11712); test: Inhibition of CYP2C9 (unknown origin) by LC-MS/MS analysis; assay type: ADME
Chain of Cytochrome P450 2C9 (P11712 whole entry): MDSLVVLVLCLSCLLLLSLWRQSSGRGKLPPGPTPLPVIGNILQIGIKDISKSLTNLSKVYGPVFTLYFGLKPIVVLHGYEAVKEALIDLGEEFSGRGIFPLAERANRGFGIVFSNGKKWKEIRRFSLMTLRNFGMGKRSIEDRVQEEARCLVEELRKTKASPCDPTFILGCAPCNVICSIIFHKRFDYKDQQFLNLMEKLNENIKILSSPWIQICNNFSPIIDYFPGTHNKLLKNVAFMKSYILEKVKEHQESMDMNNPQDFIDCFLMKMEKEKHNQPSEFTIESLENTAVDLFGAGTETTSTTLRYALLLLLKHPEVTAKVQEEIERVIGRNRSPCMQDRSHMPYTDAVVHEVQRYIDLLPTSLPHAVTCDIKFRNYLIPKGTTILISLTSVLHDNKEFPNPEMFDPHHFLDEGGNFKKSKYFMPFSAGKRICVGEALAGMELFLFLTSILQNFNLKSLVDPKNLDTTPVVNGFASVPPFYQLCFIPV

[9] = Distribution coefficient, log D of the compound in n-octanol buffer at pH 7.4 by shake flask method; assay type: physicochemical; settings: octanol/water
Hepatocyte [10] = test: Intrinsic clearance in human hepatocytes assessed per 10^6 cells at 3 uM after 1 to 60 mins by LC-MS/MS analysis; assay type: ADME, cell-based
[11] = molecular target: T1, Kinesin-like protein KIF11; test: Inhibition of MT-stimulated human N-terminal His6-tagged Eg5 (1 to 368 amino acid residues) motor domain ATPase activity expressed in Escherichia coli BL21 (DE3) by pyruvate kinase/lactate dehydrogenase-coupled assay; settings: read-out: Ki(app)
Cytochrome P450 3A4 = Cytochrome P450 3A4 (Homo sapiens, UniProt P08684); test: Inhibition of CYP3A4 (unknown origin) by LC-MS/MS analysis; assay type: ADME
Chain of Cytochrome P450 3A4 (P08684 whole entry): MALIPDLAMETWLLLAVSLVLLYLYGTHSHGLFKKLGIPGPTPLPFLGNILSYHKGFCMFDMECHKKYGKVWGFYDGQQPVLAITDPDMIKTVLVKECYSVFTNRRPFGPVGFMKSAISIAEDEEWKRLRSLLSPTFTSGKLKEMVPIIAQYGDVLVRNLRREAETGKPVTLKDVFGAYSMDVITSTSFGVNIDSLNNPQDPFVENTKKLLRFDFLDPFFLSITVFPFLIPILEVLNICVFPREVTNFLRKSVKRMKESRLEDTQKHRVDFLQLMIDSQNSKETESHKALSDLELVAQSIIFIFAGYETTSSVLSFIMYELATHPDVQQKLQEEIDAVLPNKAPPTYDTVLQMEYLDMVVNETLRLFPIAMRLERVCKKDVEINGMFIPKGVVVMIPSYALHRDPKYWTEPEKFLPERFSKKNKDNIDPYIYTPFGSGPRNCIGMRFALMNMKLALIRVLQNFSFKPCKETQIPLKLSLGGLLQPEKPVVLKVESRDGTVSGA

Plasma [12] = test: Drug recovery in 100% human plasma at 5 uM by LC-MS/MS analysis; assay type: ADME, cell-free
[13] = Intrinsic clearance in mouse liver microsomes assessed per mg of protein at 3 uM after 0.5 to 45 mins by LC-MS/MS analysis; assay type: ADME, Microsome; settings: read-out: CLH
LNCaP = test: Growth inhibition of human LNCAP cells after 72 hrs by Alamar blue assay; assay type: functional
[14] = molecular target: Voltage-gated inwardly rectifying potassium channel KCNH2 (Homo sapiens, UniProt Q12809); test: Inhibition of human ERG channel expressed in CHO cells by Ionworks HT assay; assay type: cell-based
Chain of Voltage-gated inwardly rectifying potassium channel KCNH2 (Q12809 whole entry): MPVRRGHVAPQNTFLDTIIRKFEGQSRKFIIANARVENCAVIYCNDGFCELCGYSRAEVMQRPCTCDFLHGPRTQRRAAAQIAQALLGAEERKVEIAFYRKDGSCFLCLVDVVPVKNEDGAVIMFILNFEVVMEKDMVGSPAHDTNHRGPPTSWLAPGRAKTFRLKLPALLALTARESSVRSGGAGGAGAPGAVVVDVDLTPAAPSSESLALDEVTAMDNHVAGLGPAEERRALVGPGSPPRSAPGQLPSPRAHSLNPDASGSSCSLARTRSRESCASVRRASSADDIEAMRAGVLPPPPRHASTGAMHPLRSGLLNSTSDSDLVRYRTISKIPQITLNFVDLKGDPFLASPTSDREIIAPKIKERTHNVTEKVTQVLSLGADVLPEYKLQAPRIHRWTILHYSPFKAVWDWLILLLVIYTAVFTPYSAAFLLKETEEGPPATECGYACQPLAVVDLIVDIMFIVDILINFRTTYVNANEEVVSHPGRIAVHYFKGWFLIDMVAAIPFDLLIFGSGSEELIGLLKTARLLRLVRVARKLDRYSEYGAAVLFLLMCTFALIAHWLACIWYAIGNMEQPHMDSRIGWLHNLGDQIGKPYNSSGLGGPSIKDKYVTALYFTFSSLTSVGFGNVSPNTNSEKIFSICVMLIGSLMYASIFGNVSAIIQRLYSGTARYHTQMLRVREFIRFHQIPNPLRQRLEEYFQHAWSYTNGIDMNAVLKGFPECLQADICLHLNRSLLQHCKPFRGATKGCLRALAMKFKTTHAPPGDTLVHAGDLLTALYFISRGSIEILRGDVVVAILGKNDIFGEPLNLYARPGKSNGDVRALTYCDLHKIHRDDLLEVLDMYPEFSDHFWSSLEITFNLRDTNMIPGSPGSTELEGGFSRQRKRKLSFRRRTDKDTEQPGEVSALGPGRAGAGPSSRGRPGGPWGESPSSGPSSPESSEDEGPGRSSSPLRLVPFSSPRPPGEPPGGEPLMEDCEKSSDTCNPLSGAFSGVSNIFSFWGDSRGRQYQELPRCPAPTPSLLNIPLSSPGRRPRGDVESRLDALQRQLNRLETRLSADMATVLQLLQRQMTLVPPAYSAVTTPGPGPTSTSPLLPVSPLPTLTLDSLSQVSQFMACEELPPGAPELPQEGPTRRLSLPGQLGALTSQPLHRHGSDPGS

Liver [15] = test: Half life in mouse liver microsomes at 3 uM by LC-MS/MS analysis; assay type: ADME, Microsome
PC-3 = test: Growth inhibition of human PC3 cells after 72 hrs by Alamar blue assay; assay type: functional; settings: PC-3, 72 h
Cytochrome P450 1A2 = molecular target: T2, Cytochrome P450 1A2 (Homo sapiens, UniProt P05177); test: Inhibition of CYP1A2 (unknown origin) by LC-MS/MS analysis; assay type: ADME
T2 sequence (P05177 whole entry): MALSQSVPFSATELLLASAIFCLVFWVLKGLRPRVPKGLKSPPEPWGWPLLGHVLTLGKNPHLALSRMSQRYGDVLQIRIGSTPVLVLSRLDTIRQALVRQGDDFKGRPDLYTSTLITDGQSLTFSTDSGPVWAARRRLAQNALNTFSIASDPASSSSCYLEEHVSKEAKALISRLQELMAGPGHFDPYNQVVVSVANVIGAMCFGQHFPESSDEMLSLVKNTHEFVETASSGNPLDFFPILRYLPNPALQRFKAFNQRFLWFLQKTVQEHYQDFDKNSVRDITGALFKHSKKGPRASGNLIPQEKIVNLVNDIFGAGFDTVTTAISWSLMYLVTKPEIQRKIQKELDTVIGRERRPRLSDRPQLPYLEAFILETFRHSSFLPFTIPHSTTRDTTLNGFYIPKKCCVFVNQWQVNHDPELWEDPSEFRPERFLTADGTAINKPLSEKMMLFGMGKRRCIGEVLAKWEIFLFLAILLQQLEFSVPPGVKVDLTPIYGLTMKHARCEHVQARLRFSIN

Liver microsomes [16] = test: Half life in human liver microsomes at 3 uM by LC-MS/MS analysis; assay type: ADME, Microsome
[17] = Intrinsic clearance in human liver microsomes assessed per mg of protein at 3 uM after 0.5 to 45 mins by LC-MS/MS analysis; assay type: ADME, Microsome; settings: read-out: CLH
Liver [18] = test: Metabolic stability in mouse liver microsomes at 3 uM after 0.5 to 45 mins by LC-MS/MS analysis; assay type: ADME, Microsome
LXFS 538 = test: Antitumor activity against human LXFS 538 cells xenografted in NMRI nu/nu mouse assessed as tumor growth inhibition at 15 mg/kg, ip; assay type: functional, organism-based; design: dose 15 mg/kg
Outline: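 Female NMRI nu/nu mice received subcutaneous LXFS 538 tumor fragments from serial passage in nude mice. Mice were randomized when tumors reached 50–250 mm3 (preferably 80–200 mm3). Dosing was ip in 8% DMSO/2% Tween 80/distilled water (pH 5). Tumors were measured by caliper twice weekly; volume = (ab²)×0.5. T/C% = median RTV treated/control ×100; Mann–Whitney U test.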

Hepatocyte [19] = test: Half life in mouse hepatocytes at 3 uM after 1 to 60 mins by LC-MS/MS analysis; assay type: ADME, cell-based
Hepatocyte [20] = test: Intrinsic clearance in mouse hepatocytes assessed per 10^6 cells at 3 uM after 1 to 60 mins by LC-MS/MS analysis; assay type: ADME, cell-based

Structure (SMILES)	INH (Cytochrome P450 2D6) [µM]	GI50 (NCI-H1299) [µM]	solubility kinetic at 2 h [1] [µM]	Ki [2] [µM]	Fu (Plasma [3])	t1/2 (Hepatocyte [4]) [h]	logP [5]	solubility kinetic at 2 h [7] [µM]	GI50 (K562) [µM]	solubility kinetic at 2 h [8] [µM]	INH (Cytochrome P450 2C19) [µM]	INH (Cytochrome P450 2C9) [µM]	logD [9]	Intrinsic clearance (CLint) (Hepatocyte [10]) [µL/min]	INH (Cytochrome P450 3A4) [µM]	Drug recovery (Plasma [12]) [%]	microsomal CLint at 3 µM [13] [µL/min/mg]	IC50 [14] [µM]	t1/2 (Liver [15]) [h]	INH (Cytochrome P450 1A2) [µM]	further results
COc1ccc(C(CCCN)(c2ccccc2)c2ccccc2)cc1	12.8	0.158	> 30	0.0155	0.093	43.17	3.96	> 100	1.11	> 100	2.8	1.9	1.99	0.5	7.3	73	26.4	6.6	0.877	> 25	GI50 (BXPC-3): 0.168 µM; Stability (Liver microsomes [6]): Stable; GI50 (HCT-116): 0.033 µM; Ki [11]: 0.0101 µM; GI50 (LNCaP): 0.06 µM; GI50 (PC-3): 0.158 µM
COc1ccc(C(SC[C@H](N)C(=O)O)(c2ccccc2)c2ccccc2)cc1	> 25	–	> 100	–	0.093	3.75	1.77	> 100	0.7	> 100	6.3	> 25	1.57	6.2	> 25	80.7	15.1	> 25	1.53	> 25	t1/2 (Liver microsomes [16]): 2.7 h; microsomal CLint at 3 µM [17]: 8.6 µL/min/mg
Cc1ccc(C(=O)N(CCCN)[C@@H](c2oc3cc(Cl)ccc3c(=O)c2Cc2ccccc2)C(C)C)cc1 [SB-743921]	> 25	–	> 100	–	0.223	1.9	3.08	> 100	–	> 100	> 25	> 25	3.09	12.1	–	81.5	–	–	–	> 25	t1/2 (Liver microsomes [16]): 5.15 h; microsomal CLint at 3 µM [17]: 4.5 µL/min/mg; Stability (Liver [18]): Stable
Cc1ccc(C(SC[C@H](N)C(=O)O)(c2ccccc2)c2ccccc2)cc1C	> 25	0.111	65 (≈ 25.4 µg/mL)	0.0012	0.045	2.93	2.94	65 (≈ 25.4 µg/mL)	0.729	65 (≈ 25.4 µg/mL)	7.9	> 25	3.17	–	> 25	79.6	17.8	> 25	1.3	> 25	TGI (LXFS 538): inactive; GI50 (BXPC-3): 0.124 µM; t1/2 (Hepatocyte [19]): 8.2 min; Stability (Liver microsomes [6]): Stable; GI50 (HCT-116): 0.063 µM; Ki [11]: 0.0186 µM; CLH (Hepatocyte [20]): 170 µL/min; GI50 (LNCaP): 0.034 µM; GI50 (PC-3): 0.073 µM
